Results of several laboratories.
Lines come from different studies, so protocols differ. pIC50: −log10 of the molar value. Converted amounts (≈) assume the structure as drawn.
Organism: Mycobacterium tuberculosis variant bovis BCG
Read-out: microbial growth

SMILES | strain | time | endpoint | value
Fc1ccc(COc2cccc(CNCc3ccncc3)c2)cc1 | ATCC35734 BCG | – | MIC | > 62.5 µM
COc1ccc(C=CC(=O)c2ccccc2)cc1OC | BCG | 7 days | MIC | 6.25 µg/mL
Nc1nccnc1C(=O)O | ATCC35734 BCG | 5 days | pIC50 | 3.10
c1ccc(COc2ccccc2CNCc2ccncc2)cc1 | ATCC35734 BCG | – | MIC | > 62.5 µM
C=CC(c1ccc(-c2ccc3[nH]ccc3c2)cc1)n1ccnc1 (stereo not drawn) | BCG | – | MIC50 | 41 µM (≈ 12.3 µg/mL)
Fc1ccc(COc2ccc(CNCc3ccccc3)cc2)cc1 | ATCC35734 BCG | – | MIC | > 62.5 µM
COc1ccc(C=CC(=O)c2ccc(Cl)cc2)cc1OC | BCG | 7 days | MIC | 200 µg/mL
CCCCCCn1c2c([n+](C3CCC4(CCCCC4)CC3)c1C)C(=O)c1ccccc1C2=O | BCG | 5 days | MIC50 | 0.08 µM
C=CC(c1ccc(-c2ccc(O)c(Cl)c2)cc1)n1ccnc1 (stereo not drawn) | BCG | – | MIC50 | 49.9 µM (≈ 15.5 µg/mL)
COc1ccc(C=CC(=O)c2cccc([N+](=O)[O-])c2)cc1OC | BCG | 7 days | MIC | 100 µg/mL
C=CC(c1ccc(-c2ccc3cc(OC)ccc3c2)cc1)n1ccnc1 (stereo not drawn) | BCG | – | MIC50 | 9.7 µM (≈ 3.3 µg/mL)
COc1ccc(C=CC(=O)c2ccc([N+](=O)[O-])cc2)cc1OC | BCG | 7 days | MIC | 200 µg/mL
C=CC(c1ccc(-c2ccc(C#N)cc2)cc1)n1ccnc1 (stereo not drawn) | BCG | – | MIC50 | 9.2 µM (≈ 2.63 µg/mL)
COc1ccc(C(=O)C=Cc2ccc(OC)c(OC)c2)cc1 | BCG | 7 days | MIC | 50 µg/mL
c1ccc(COc2ccc(CNCc3cccnc3)cc2)cc1 | ATCC35734 BCG | – | MIC | > 62.5 µM
